Measured values from the EternaBench riboswitch data.

System: MS2 coat protein
Assay: apparent Kd, MS2 coat protein; higher = weaker binding; RNA-MaP array; FMN 200 µM where present
How it was run: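 Designs on Illumina sequencing-chip clusters, transcribed by stalled E. coli RNA polymerase, were exposed to SNAP-549-labelled MS2 coat protein in doubling steps from 0.7 or 1.5 nM up to 3 µM, without and then with constant ligand. The buffer held 100 mM Tris-HCl pH 7.5, 80 mM KCl, 4 mM MgCl2, BSA, DTT, yeast tRNA and Tween-20. Apparent Kd values are medians of filtered per-cluster binding-curve fits to green signal normalised to red-channel RNA signal and control-cluster median Fmax.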

[1] = designed as: OFF switch for flavin mononucleotide, no ligand
[2] = ligand present: flavin mononucleotide, designed as: OFF switch for flavin mononucleotide
[3] = designed as: ON switch for flavin mononucleotide, no ligand
[4] = ligand present: flavin mononucleotide, designed as: ON switch for flavin mononucleotide

Row | Sequence | apparent Kd [1] | apparent Kd [2] | apparent Kd [3] | apparent Kd [4]
1 | GCUAGUAUUGCAGGAUAUUGAGAAUAAUUUUGGCAAGAAGGGCAUUACAUGAGGAUCACCCAUGUUUUCCUUAGUCAUACUAGC | 6.39 nM | 5.85 nM |  | 
2 | UUAUUAUAUGUAGGAUAUGCAUAUUAUUAUUAUGCAGAAGGACAUGAGGAUCACCCAUGUAUAUUAUUAUUGUAUAUUAUAUAU | 28.4 nM | 46.1 nM |  | 
3 | GUUGUCUAUGUAGGAUAUGCGAGGCGAGGCCUCGCAGAAGGACAUGAGGAUCACCCAUGUAUUGCGGUCUGCGUUCAGAUCGCU | 32.9 nM | 286 nM |  | 
4 | UGUCGGAACAGAGGAUAUUACAUGAGGAUCACCCAUGUAUGAACCAAUAGCUGGAAACAGCAAUGUAAGAAGGCUGCUCCGACA | 11.9 nM | 147 nM |  | 
5 | CGGCGCUGUCGAGAGGAUAUGCGGUGAUGGACAUGAGGAUCACCCAUGUUAGCGAUAGCAUUACGGUAGAAGGCUCUACAGCUGC |  |  | 34.7 nM | 16.3 nM
6 | CGUUAAUAUCGAGGAUAUGUCUAGACACAUGAGGAUCACCCAUGUAUGUGUAUAGAAGGCGAUAUUAACAGCAUGUUACAUCCC |  |  | 46.6 nM | 18.8 nM
7 | CUCUUGUAAGGAUAUCUGACAAGUGACGAAAGUCACAGUUCAGAGAAGGUACAUGAGGAUCACCCAUGUAGAAC | 76.7 nM | 64.4 nM |  | 
8 | CCUGUACAUGAGGAUCACCCAUGUUAGGAUAUUCAGCCCGUCGAGUAUAAGGGUUUAAGAAGAAGGGACGUGGC | 15.4 nM | 16.1 nM |  | 
9 | AUCAGCUCGUCAGGAUAUACGUCACUGCGUCAGCAGUGAGGUAAGAUCACAUGAGGAUCACCCAUGUAGAAGGGACGAGCUGAU | 6.09 nM | 13.2 nM |  | 
10 | CCUCUGUGAGGAUAUCUAGAGUAGGCUGACAAUGUCAUUCAGGAGAAGGUACAUGAGGAUCACCCAUGUUCGGC | 24.4 nM | 56.3 nM |  | 
11 | UCAUUUAUCACAGGAUAUAUUAGUAUACAGUUGUUUGGCUCUUACAUAUUAAUAGAAGGGUGAAACAUGAGGAUCACCCAUGUA |  |  | 621 nM | 224 nM
12 | UUAUAUAAUGUGAGGAUAUGCUGGUCCUUGGAUCAGCAGAAGGCACAUGAGGAUCACCCAUGUAGUAAAUUUUA | 19 nM | 24.4 nM |  | 
13 | UGUUUAUAUGAAGGAUAUACUUAACAUGAGGAUCACCCAUGUGGUGUUGUGAGUGAGUGAGUUUAGUAGAAGGUCAAUUAUUUU | 286 nM | 643 nM |  | 
14 | GGUCCACAUGAGGAUCACCCAUGUUAGGAUAUCUCCCGCCUCCUCACUAGAGGCGGACAGAGAAGGAACAUCAA | 26 nM | 78 nM |  | 
15 | AUGGGACAUGAGGAUCACCCAUGUCCGGUAUAUCGAGGAUAUGGGAUGCUCUUAAUGUAACCAGAAGGCGAUAAAA |  |  | 16.6 nM | 18.9 nM
16 | GUCCUUUCUGAGGAUAUUAUCUGGUUCGAUUGAUAAGAAGGCAGUACAUGAGGAUCACCCAUGUGGGUCGUCUG | 31.6 nM | 69.5 nM |  | 
17 | CCGGAAAUACAGGAUAUAGGAGUAAAUAUACUCCUAGAAGGGUAUACAUGAGGAUCACCCAUGUGUCCUACCGG | 26.6 nM | 27.3 nM |  | 
18 | GUCAGCUCGUGAGGAUAUACAACACUGCUUCAGCAGUGUAUUAAGAUCACAUGAGGAUCACCCAUGUAGAAGGCACGAGCUGAU | 13.8 nM | 242 nM |  | 
19 | GUACUGUAGUGAGGAUAUACGAGAACGAUAGUUCGGCGAUCCAUUUAUACAUGAGGAUCACCCAUGUAGAAGGCACUUCAGUAC | 6.26 nM | 72.5 nM |  | 
20 | UUCCUCGUUGUGAGGAUAUCGUCCUAUUUUUGUUACGAGAAGGCACAUGAGGAUCACCCAUGUUACUUGAUGUU | 19.9 nM | 71 nM |  | 
21 | UCAUUAUAAAUCCAUCAUAACUACAUGAGGAUCACCCAUGUGCAGGAUAUCGAUGGUUUAACUAUCGAGAAGGGCAAUUACAGA | 31.9 nM | 72.1 nM |  | 
22 | GCCAUCGUAUGAGGAUAUGGCACCGAAACGGUGCCAGAAGGCAUGUCAAUAGACAUGAGGAUCACCCAUGUAUUAUCGAUGGCA |  |  | 367 nM | 37.1 nM
23 | AAAACGUCAGGAUAUCCAAUAUAUGACAUGAGGAUCACCCAUGUUUCCACUCGUACCUCCGGAGAAGGGACAAAUA | 41.5 nM | 34 nM |  | 
24 | GGGUACAUCGGAGGAUAUCAGGUAAAUACAUGAGGAUCACCCAUGUCGAUGGAGACAUCGGAGAUUGAGAAGGCCGAUGUACCG |  |  | 7.6 nM | 5.13 nM

Row | Sequence | apparent Kd [1] | apparent Kd [2] | apparent Kd [3] | apparent Kd [4]
25 | AUGGAUGUCACAGGAUAUGCUAUGGAUACCAUAGCAGAAGGGUGAUCCAUCCUAUGUAAAUACAUGAGGAUCACCCAUGUAUCC |  |  | 112 nM | 73.6 nM
26 | UUAAAUCAUGUAGGAUAUGCAUGGCGAAGCUACGCAGAAGGACAUGAGGAUCACCCAUGUUAUAGCUACAGAGUUCUGUGGCAA | 102 nM | 233 nM |  | 
27 | UGGAUGGUAUGAGGAUAUGCGCGCGAAACGCGCGCAGAAGGCAUGUCAAUAGACAUGAGGAUCACCCAUGUAUUAUCUAUCCAA |  |  | 203 nM | 14.8 nM
28 | GUGCACAUUCGAGGAUAUCGGAGAGGAAUCCUUCGAGAAGGCGAUUCAUGCUGUGUUAUUCUGGACAUGAGGAUCACCCAUGUG |  |  | 192 nM | 97.8 nM
29 | GGACAUUUACAGAAGGGCAAAUUUUAUAGUGAAUAUUUAGUUCUGAUUUGCAGGAUAUGUUGAACAUGAGGAUCACCCAUGUCC |  |  | 18.3 nM | 10.9 nM
30 | AAUUAUUUACAGAAGGAGUAAGAUUUUGUAUUACUAGGAUAUGUUAACAUGAGGAUCACCCAUGUGUUUGUAGGUUUUUUAUGU | 12.2 nM | 8.54 nM |  | 
31 | UUCAGACAUGAGGAUCACCCAUGUGAGGAUAUGAUGCGAUCGUCGAAAGACGAUAGCAUCAGAAGGCACAAAUG | 103 nM | 156 nM |  | 
32 | AGAAAGGCAGGAUAUACAUGAGGAUCACCCAUGUUAAGAAAGACGGAAACGUCAAGAAGUAGAAGGGCCAAGAA | 23.4 nM | 21.1 nM |  | 
33 | AGUCGGAGCAGAGGAUAUUACAUGAGGAUCACCCAUGUAAUAAAUGGAAGCUGGAAACAGCAAUGUAAGAAGGCUGCUCCGACA | 16.4 nM | 47.9 nM |  | 
34 | UUAAAUCAUGUAGGAUAUGCAUGGCGAAGCUACGCAGAAGGACAUGAGGAUCACCCAUGUUAUAGCUACCAAGUUAGGUGGCAA | 99 nM | 190 nM |  | 
35 | GGACAUGUCGUCUACAUGAGGAUCACCCAUGUCGAUAGACAUGAGGAUAUCGAUAAGAAUUGUAUCGAGAAGGUAUGUAGGUCC |  |  | 18.7 nM | 24.9 nM
36 | ACAUACAUUCGAGGAUAUCGGUGAACAAAUUAACGAGAAGGCGAUAUAAUGUUUAAUCUUAUAAACAUGAGGAUCACCCAUGUA |  |  | 68.5 nM | 28 nM
37 | UAUACACAUGAGGAUCACCCAUGUGAGGAUAUGUUAAUUUUAAUGAAAAUUAAAAUUAACAGAAGGCACAUAUA | 64.1 nM | 80.3 nM |  | 
38 | UAUAUAUAAUAUAUUAACAUGAGGAUCACCCAUGUCGCUAGACAGGAUAUAUUUUAUUUUUUUAAGUAGAAGGGUCAUAUAAUU |  |  | 63.7 nM | 86.1 nM
39 | GAAUAAUUGAUCCAUUUUUAAAACAUGAGGAUCACCCAUGUGCAGGAUAUCGAUAGUUUUAAAUUCGAGAAGGGCAAGAACUGU | 128 nM | 173 nM |  | 
40 | GUCAGCUCGUAAGGAUAUACAACACUGCUUCGGCAGUGUAUUAAGAUCACAUGAGGAUCACCCAUGUAGAAGGCACGAGCUGAU | 7.06 nM | 18.9 nM |  | 
41 | UCAUUUCAGUUAGGAUAUUAAAACAUGACGAUACAUGAGGAUCACCCAUGUUAAGAAGGAACUAAUACAUAUAAUGCAAUGUUC | 15.9 nM | 13.2 nM |  | 
42 | UGAACCUUCACAGGAUAUCAUGCGAAAAUUGCGUGAGAAGGGUGAAUAUGGUGUUCAUAGUUGCACAUGAGGAUCACCCAUGUA |  |  | 191 nM | 128 nM
43 | UAUAUGUCAGGAUAUCGAUUGGAAUGGAAUUUAGUUCUGGUUGAGAAGGGACAUGAGGAUCACCCAUGUUUUUC | 35.5 nM | 213 nM |  | 
44 | UGAUCGAGAGAUCUUAGAUUCUGGUAGGAUAUACAUUAAAAUAGCUUUACAUGAGGAUCACCCAUGUAGAAGGACUAGAGUCUA | 7.8 nM | 8.67 nM |  | 
45 | AAUAACAGAGGAUAUACAAAAAUAAAAGGAAACAAAAGAAAACAUGAGGAUCACCCAUGUAGAAGGCUGAAUAA | 21.1 nM | 18.9 nM |  | 
46 | GCCAUCGGGUGAGGAUAUAAAAUUAUGAUUAAAUUAGAAGGCAUCUCAUAAGACAUGAGGAUCACCCAUGUAGUUAAGAUGGCA |  |  | 90.6 nM | 31.9 nM
47 | CUGAUGUGAGGAUAUCGGGCUACAGGACUGCUGCUAGCAAACGAGAAGGCACAUGAGGAUCACCCAUGUGAGAG | 18.1 nM | 25.4 nM |  | 
48 | CCACUGAUACCUUGGCCGCUACAUGAGGAUCACCCAUGUCGUGAGGAUAUCCCACCAUACUGUUAGGAGAAGGCGCGUAUGGGC | 11 nM | 17.2 nM |  | 
